Calls of active or inactive are those of the source. The calls are words filed in the database; no cut-off is given here.
Assays:
[1] = tested on: MDA-MB-435; test: Cytotoxicity against human MDA-MB-435 cells after 48 hrs by SRB assay; conditions: MDA-MB-435, 48 h
[2] = tested on: L1210; test: Cytotoxicity against mouse L1210 cells at 100 ug/disk by disk diffusion method; type: functional
How it was run: (§1)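 Soft agar colony formation assay with compound applied by disk diffusion; cell lines: murine L1210 leukemia and C38 colon, human HCT-116 colon, H-125 lung, CEM leukemia, normal hematopoietic CFU-GM. Differential cytotoxicity given as zone-unit differential between a solid tumor line and leukemia (ΔSL) or normal cells (ΔSN).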

[3] = tested on: HCT-116; test: Increase in microtubule density in human HCT116 up to 50 uM; type: functional, cell-based
How it was run: (§2)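 Cell-based screen for disruption of interphase and mitotic microtubules, tested at concentrations up to 50 µM; scored for microtubule density, bundling, circular mitotic spindles, micronucleation and other nuclear changes.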

[4] = tested on: HCT-116; test: Cytotoxicity against human HCT116 cells after 72 hrs by trypan blue viable cell count; conditions: HCT-116, 72 h
[5] = Cytotoxicity against human H125 cells at 100 ug/disk by disk diffusion method; type: functional
How it was run: as §1

[6] = tested on: HCT-116; test: Effect on micronucleation in human HCT116 up to 50 uM; type: functional, cell-based
How it was run: as §2

[7] = Cytotoxicity against human H116 cells at 100 ug/disk by disk diffusion method; type: functional
How it was run: as §1

[8] = tested on: HCT-116; test: Formation of circular mitotic spindles in human HCT116 up to 50 uM; type: functional, cell-based
How it was run: as §2

[9] = tested on: MC-38; test: Cytotoxicity against mouse C38 cells at 100 ug/disk by disk diffusion method; type: functional
How it was run: as §1

[10] = tested on: L1210; test: Cytotoxicity against mouse L1210 cells at 30 ug/disk by disk diffusion method; type: functional
How it was run: as §1

[11] = tested on: MC-38; test: Cytotoxicity against mouse C38 cells at 30 ug/disk by disk diffusion method; type: functional
How it was run: as §1

[12] = Cytotoxicity against human H125 cells at 30 ug/disk by disk diffusion method; type: functional
How it was run: as §1

[13] = Cytotoxicity against human H116 cells at 30 ug/disk by disk diffusion method; type: functional
How it was run: as §1

[14] = tested on: HCT-116; test: Antitumor activity against HCT116 bearing SCID mice at 25 mg/kg bolus iv after 11 days relative to control; type: functional, Homo sapiens
How it was run: (§3)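 SCID mice were implanted subcutaneously with 10^6 HCT-116 cells and pooled, 5 per group. Dosing started 3 days after inoculation: daily iv tail-vein bolus for 5 days, 0.25 mL of 1 or 2 mg/mL (about 12.5 or 25 mg/kg/day) in DMSO/cremophor/propylene glycol/saline vehicle. Tumor weight and body weight were followed to day 30, and %T/C was calculated versus untreated controls.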

[15] = Cytotoxicity against human H116 cells at 9 ug/disk by disk diffusion method; type: functional
How it was run: (§4)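 Disk diffusion soft agar colony formation assay using solid tumor lines (murine colon C38, human colon HCT-116, human lung H125), leukemia lines (murine L1210, human CEM) and normal CFU-GM cells. Results are inhibition zones in zone units. Differential cytotoxicity is the zone difference between solid tumor and leukemia cells (ΔSL) or normal cells (ΔSN).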

[16] = tested on: MC-38; test: Cytotoxicity against mouse C38 cells at 36 ug/disk by disk diffusion method; type: functional
How it was run: as §4

[17] = Drug level in HCT116 bearing SCID mice plasma at 25 mg/kg, iv after 24 hrs; type: ADME, organism-based; set-up: dose 25 mg/kg, route intravenous; conditions: mouse
How it was run: (§5)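 SCID mice bearing subcutaneous HCT-116 tumors (~100 mg) got a single iv dose of 0.5 mg/mouse (25 mg/kg) in 0.25 mL. Vehicle: 10 mg/mL DMSO stock mixed 1:1 with cremophor/propylene glycol (60:40), then diluted 20-fold in saline. Plasma was taken from individual mice at 1, 15, 30 min and 1, 2, 6, 24 h. Drug was extracted by solid-phase extraction and measured by C18 HPLC with UV detection at 218 nm.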

[18] = tested on: HCT-116; test: Cytotoxicity against human HCT116 cells assessed as cell kill at 10 ng/mL after 24 hrs; type: functional
How it was run: (§6)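 Clonogenic assay. HCT-116 cells were seeded at 200 to 20 000 per 60 mm dish in RPMI + 10% FBS, then given drug at 1 mg/mL and 10-fold dilutions. Exposure was 2 h or 24 h followed by drug-free medium, or continuous. Dishes were incubated 7 days and stained with methylene blue; colonies of ≥50 cells were counted and normalized to untreated control. Experiments were repeated to span 100–0.1% survival.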

[19] = tested on: HCT-116; test: Abnormal circular mitotic spindles formation in human HCT116 cells at 2 to 20 uM; type: functional, cell-based
[20] = tested on: HCT-116; test: Survival of human HCT116 cells at 5 ng/mL after 168 hrs; type: functional; conditions: HCT-116, 168 h, read-out: Survival
How it was run: as §6

[21] = Cytotoxicity against human H125 cells at 9 ug/disk by disk diffusion method; type: functional
How it was run: as §4

[22] = tested on: L1210; test: Cytotoxicity against mouse L1210 cells at 9 ug/disk by disk diffusion method; type: functional
How it was run: as §4

[23] = tested on: CCRF-CEM; test: Cytotoxicity against human CEM cells at 36 ug/disk by disk diffusion method; type: functional
How it was run: as §4

[24] = tested on: HCT-116; test: Formation of thick bundles of microtubule stabilization in human HCT116 cells at 20 uM; type: functional, cell-based
[25] = tested on: HCT-116; test: Antitumor activity against HCT116 bearig SCID mouse assessed as tumor weight at 25 mg/kg, iv after 24 hrs; type: functional, Homo sapiens
[26] = tested on: HCT-116; test: Antitumor activity against HCT116 bearing SCID mice at 12.5 mg/kg bolus iv after 9 days relative to control; type: functional, Homo sapiens
How it was run: as §3

[27] = tested on: HCT-116; test: Formation of thick bundles of microtubule stabilization in human HCT116 cells at 2 to 20 uM; type: functional, cell-based
[28] = tested on: HCT-116; test: Antitumor activity against HCT116 bearig SCID mouse assessed as tumor weight at 25 mg/kg, iv after 30 mins; type: functional, Homo sapiens
[29] = tested on: HCT-116; test: Cytotoxicity against human HCT116 cells assessed as cell kill at 1.2 ng/mL after 168 hrs; type: functional
How it was run: as §6

[30] = Cytotoxicity against human CFU-GM cells at 9 ug/disk by disk diffusion method; type: cell-based
How it was run: as §4

[31] = Drug level in HCT116 bearing SCID mice plasma at 25 mg/kg, iv after 1 min; type: ADME, organism-based; set-up: dose 25 mg/kg, route intravenous; conditions: mouse
How it was run: as §5

[32] = tested on: HCT-116; test: Increase in microtubule density in human HCT116 cells at 20 uM; type: functional, cell-based
[33] = Drug level in HCT116 bearing SCID mice plasma at 25 mg/kg, iv after 2 hrs; type: ADME, organism-based; set-up: dose 25 mg/kg, route intravenous; conditions: mouse
How it was run: as §5

[34] = tested on: MC-38; test: Cytotoxicity against mouse C38 cells at 40 ug/disk by disk diffusion method; type: functional
How it was run: as §1

[35] = Cytotoxicity against human CFU-GM cells at 40 ug/disk by disk diffusion method; type: cell-based
How it was run: as §1

[36] = Cytotoxicity against human H125 cells at 40 ug/disk by disk diffusion method; type: functional
How it was run: as §1

[37] = Cytotoxicity against human H116 cells at 40 ug/disk by disk diffusion method; type: functional
How it was run: as §1

[38] = tested on: L1210; test: Cytotoxicity against mouse L1210 cells at 40 ug/disk by disk diffusion method; type: functional
How it was run: as §1

[39] = tested on: CCRF-CEM; test: Cytotoxicity against human CEM cells at 40 ug/disk by disk diffusion method; type: functional
How it was run: as §1

[40] = Cytotoxicity against human H125 cells at 60 ug/disk by disk diffusion method; type: functional
How it was run: as §4

[41] = tested on: MC-38; test: Cytotoxicity against mouse C38 cells at 60 ug/disk by disk diffusion method; type: functional
How it was run: as §4

[42] = Cytotoxicity against human H116 cells at 60 ug/disk by disk diffusion method; type: functional
How it was run: as §4

[43] = tested on: L1210; test: Cytotoxicity against mouse L1210 cells at 60 ug/disk by disk diffusion method; type: functional
How it was run: as §4

[44] = Cytotoxicity against human CFU-GM cells at 30 ug/disk by disk diffusion method; type: cell-based
How it was run: as §1

SMILES | IC50 [1] [µM] | Activity [3] | IC50 [4] [µM] | Activity [6] | Activity [8] | Activity [10] [Zone units] | Activity [11] [Zone units] | Activity [12] [Zone units] | Activity [13] [Zone units] | also measured
C=C1C[C@H](C)C[C@@H]2CC=C[C@@H](C/C=C\C(=O)O[C@H]3C[C@@H](O[C@H]3/C=C/[C@@H]3CC(C)=CC(=O)O3)[C@@H](O)[C@@H](O)C1)O2 [FIIJIANOLIDE D] | 21.4 | inactive | 1.9 | inactive | inactive |  |  |  |  | Activity [2]: 0 Zone units; Activity [5]: 0 Zone units; Activity [7]: 0 Zone units; Activity [9]: 150 Zone units
C=C1C[C@H](C)C[C@@H]2CC=C[C@@H](C/C=C\C(=O)O[C@H]3C[C@@H](O[C@H]3/C=C/[C@@H]3CC(C)=CCO3)[C@@H](O)[C@@H](O)C1)O2 [FIJIANOLIDE A] | 20.2 |  | 9.7 |  |  | 150 | 0 | 50 | 100 | 
C=C1C[C@H](C)C[C@@H]2CC=C[C@@H](C/C=C\C(=O)O[C@H]([C@@H](O)/C=C/[C@@H]3CC(C)=CCO3)C[C@@H]3O[C@H]3[C@@H](O)C1)O2 [FIJIANOLIDE B] | 0.007 |  | 0.003 |  |  |  |  |  |  | Activity [14]: 11%; Activity [15]: 700 Zone units; Activity [16]: 800 Zone units; concentration at 24 h [17]: 200 µg/mL; Activity [18]: 90%; Activity [19]: Active; viability at 0.005 µg/mL [20]: 0.01%; Activity [21]: 250 Zone units; Activity [22]: 500 Zone units; Activity [23]: >1000 Zone units; Activity [24]: inactive; Activity [25]: 2.8 µg/mg; Activity [26]: 80%; Activity [27]: Active; Activity [28]: 4.7 µg/mg; Activity [29]: 90%; Activity [30]: 550 Zone units; concentration at 1 min [31]: 160 µg/mL; Activity [32]: Active; concentration at 2 h [33]: 1 µg/mL
C=C1C[C@H](C)C[C@@H]2CC=C[C@@H](C/C=C\C(=O)OC([C@@H](O)/C=C/[C@@H]3CC(C)=CC(=O)O3)C[C@@H]3O[C@H]3[C@@H](O)C1)O2 (stereo not given in full) [FIJIANOLIDE E] | 1.3 | Active | 0.7 | Active | Active |  |  |  |  | Activity [34]: 400 Zone units; Activity [35]: 500 Zone units; Activity [36]: 400 Zone units; Activity [37]: 500 Zone units; Activity [38]: 350 Zone units; Activity [39]: 550 Zone units
C=C1C[C@H](C)C[C@@H]2CC=C[C@@H](C/C=C\C(=O)O[C@H]3C[C@@H](O[C@H]3/C=C/[C@@H]3C[C@@]4(C)O[C@H]4[C@@H](O)O3)[C@@H](O)[C@@H](O)C1)O2 [FIJIANOLIDE F] | > 50 | inactive | > 50 | inactive | inactive |  |  |  |  | Activity [40]: 100 Zone units; Activity [41]: 0 Zone units; Activity [42]: 50 Zone units; Activity [43]: 150 Zone units
C=C1C[C@H](C)C[C@@H]2CC=C[C@@H](C/C=C\C(=O)O[C@H]([C@@H](O)/C=C/[C@@H]3C[C@@]4(C)O[C@H]4[C@@H](O)O3)C[C@@H]3O[C@H]3[C@@H](O)C1)O2 [FIJIANOLIDE G] | 9.2 | Active | 14.1 | Active | Active | 150 | 350 | 200 | 200 | Activity [44]: 100 Zone units
C=C1C[C@H](C)C[C@@H]2CC=C[C@@H](C/C=C\C(=O)O[C@H]3C[C@@H](O[C@H]3/C=C/[C@@H]3CC(C)=CC(OC)O3)[C@@H](O)[C@@H](O)C1)O2 (stereo not given in full) [FIJIANOLIDE H] | > 50 | inactive | > 50 | inactive | inactive |  |  |  |  | Activity [34]: 150 Zone units; Activity [36]: 0 Zone units; Activity [37]: 0 Zone units; Activity [38]: 0 Zone units
C=C1C[C@H](C)C[C@@H]2CC=C[C@@H](C/C=C\C(=O)O[C@H]3C[C@@H](O[C@H]3/C=C/[C@@H]3CC(C)=CC(O)O3)[C@@H](O)[C@@H](O)C1)O2 (stereo not given in full) [FIJIANOLIDE I] | > 50 | inactive | > 50 | inactive | inactive | 0 | 50 | 0 | 0 | 
